Bioassay records from PubChem.
Shown are actives, neighbours in structure and some others; about 1.9% of the full set was active somewhere.
UHRF1 binding: UHRF1 methyl-DNA binding inhibition. inhibition, % at 4.4 µM. Q96T88. UHRF1 binding to methylated oligo, TR-FRET. actives 0.75% (n = 370,000); in the data active = inhibition above about 21%;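 also: UHRF1 SRA domain binding a hemimethylated CpG hairpin DNA probe; 0% = median of test compound wells and 100% = reference inhibitor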
MBD2 DNA inh: blocks human MBD2 binding to methylated DNA; inhibition, % at 4.4 µM; Q9UBB5; TR-FRET, MBD2 binding to methylated oligonucleotide; actives 0.31% (n = 370,000); in the data active = inhibition above about 13%
TDP2 absorb: blocks human TDP2 phosphodiesterase activity; O95551; recombinant TDP2, T5PNP hydrolysis, p-nitrophenol absorbance 415 nm; inhibition, % at 12.8 µM; actives 0.34% (n = 370,000); AID 720702;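 active = inhibition above the mean of all tested compounds plus 3 SD, set per campaign, cut at about 25% in these data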;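 also: 0% = DMSO with enzyme and 100% = buffer with substrate but no TDP2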
Target sequence (O95551 whole entry, looked up): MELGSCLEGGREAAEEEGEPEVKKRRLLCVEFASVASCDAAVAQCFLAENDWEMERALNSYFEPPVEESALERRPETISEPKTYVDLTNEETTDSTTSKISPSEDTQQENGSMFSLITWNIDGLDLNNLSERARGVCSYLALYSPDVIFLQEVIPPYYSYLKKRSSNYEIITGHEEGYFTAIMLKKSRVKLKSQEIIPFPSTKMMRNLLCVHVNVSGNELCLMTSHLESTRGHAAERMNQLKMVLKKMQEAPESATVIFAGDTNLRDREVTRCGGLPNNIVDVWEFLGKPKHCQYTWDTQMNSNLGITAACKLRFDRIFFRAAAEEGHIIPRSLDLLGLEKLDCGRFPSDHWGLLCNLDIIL
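Incubation: 2 h at 37 °C; Test system: recombinant human TDP2; Quantity: enzyme 120 nM; Read-out basis: percent inhibition; Medium: 50 mM Tris-HCl pH 7.5 with Mg2+, KCl, DTT, BSA; Repeats: single replicate; Compound: 12.8 µM single point, 1% DMSO; Signal: epi absorbance; Reagent: 5 mM T5PNP chromogenic substrate; Benchmarks: no-enzyme high, DMSO-plus-enzyme low.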
LEDGF integ inh: blocks HIV-1 LEDGF/p75-dependent DNA integration. TR-FRET IN-LEDGF/p75 DNA integration, Eu/Cy5. inhibition, % at 3.7 µM. actives 0.64% (n = 370,000);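 active = inhibition above the screen-wide mean plus 3 SD, cut at about 13% in these data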;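 also: signal is the Cy5 over europium emission ratio at 671 and 618 nm; 0% = plate median of compound wells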
Rin1 Abl inh: human Rin1-Abl interaction inhibition | P00519+Q13671 | TR-FRET Rin1/Abl binding, biochemical | inhibition, % at 7.35 µM | actives 0.4% (n = 360,000); in the data active = inhibition above about 5%, passing the limit was not always enough
TDP2 inh conf: human TDP2 inhibition, confirmation; shares compounds with TDP2 absorb; recombinant human TDP2, absorbance read-out; inhibition, % at 12.8 µM; actives 22% (n = 1,100); AID 743263; in the data active = inhibition above about 25%;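 also: 0% = vehicle with enzyme and 100% = no enzyme buffer only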
IN multimer up: counter-screen for LEDGF/p75 integration inhibitors: HIV-1 integrase multimerization activators | AID 1053131 | activation, % at 7.7 µM | actives 17% (n = 2,000) | TR-FRET HIV-1 integrase multimerization, biochemical | shares compounds with LEDGF integ inh; in the data active = activation above about 8.9%
TR-FRET interf: TR-FRET optical interference, LEDGF/p75 integration counter-screen; TR-FRET optical interference counterscreen, HIV-1 IN multimerization; shares compounds with LEDGF integ inh; 2,000 tested, under 10 active; inhibition, % at 7.7 µM;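 active = inhibition above the mean over all tested compounds plus 3 SD, which no compound reached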;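 also: 0% = integrase with antibodies and DMSO and 100% = antibodies without integrase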
LEDGF integ conf: LEDGF/p75-dependent HIV-1 integration inhibition, confirmation | actives 36% (n = 2,000) | AID 1053136 | inhibition, % at 3.7 µM | shares compounds with LEDGF integ inh | TR-FRET LEDGF/p75-dependent HIV-1 integration, biochemical; in the data active = inhibition above about 14%
* hit, by the source's call.

CCOC(=O)c1ccc(NC(=O)Cn2nnc3ccccc32)cc1 was read as UHRF1 binding -3, MBD2 DNA inh 2, TDP2 absorb -11, LEDGF integ inh -5 and Rin1 Abl inh 3.
COC1=CC(=O)c2nc(Cl)ccc2C1=O was read as UHRF1 binding 11, MBD2 DNA inh -2, TDP2 absorb 85*, LEDGF integ inh 32*, Rin1 Abl inh 13, TDP2 inh conf 78*, IN multimer up 2, TR-FRET interf -8 and LEDGF integ conf 58*.
CC(=O)Nc1ccc(S(=O)(=O)NCCNS(=O)(=O)c2ccc(NC(C)=O)cc2)cc1 was read as UHRF1 binding 0, MBD2 DNA inh -4, TDP2 absorb 9, LEDGF integ inh -3 and Rin1 Abl inh 1.
Screening O=S(=O)(Nc1cc(Sc2cccc3cccnc23)c(O)c2ccccc12)c1ccccc1 returned UHRF1 binding -31, MBD2 DNA inh -24, TDP2 absorb 33*, LEDGF integ inh 17*, TDP2 inh conf 7, IN multimer up 0, TR-FRET interf -1 and LEDGF integ conf -11.
For O=C1OC(/C=C/c2ccc(Cl)cc2)=NC/1=C/c1ccco1 the results were UHRF1 binding 6, MBD2 DNA inh -1, TDP2 absorb 6, LEDGF integ inh 17*, Rin1 Abl inh -3, IN multimer up 1, TR-FRET interf -3 and LEDGF integ conf 2.
`Cc1ccc(S(=O)(=O)N2CCCC2)cc1C(=O)N1CCN(Cc2ccccc2)CC1` gave UHRF1 binding -1, MBD2 DNA inh 2, TDP2 absorb -2, LEDGF integ inh 22*, Rin1 Abl inh 2, IN multimer up 0, TR-FRET interf 2 and LEDGF integ conf 0.
CC1CCN(S(=O)(=O)c2ccc(C(=O)N3CCCCC3C(=O)O)cc2)CC1 (configuration not stated) was read as UHRF1 binding 2, MBD2 DNA inh 6, TDP2 absorb 4, LEDGF integ inh -2 and Rin1 Abl inh -2.
For Cc1nnc(N/N=C/c2ccc(-c3ccccc3F)o2)n1N the results were UHRF1 binding 3, MBD2 DNA inh 0, TDP2 absorb 59*, LEDGF integ inh 44*, Rin1 Abl inh 0, TDP2 inh conf 3, IN multimer up 6, TR-FRET interf -20 and LEDGF integ conf 6.
For Cc1no[n+]([O-])c1COc1cccc(/C=N/Nc2nncn2N)c1 the results were UHRF1 binding 11, MBD2 DNA inh -3, TDP2 absorb 61*, LEDGF integ inh 58*, Rin1 Abl inh -2, TDP2 inh conf 10, IN multimer up 1, TR-FRET interf -5 and LEDGF integ conf -3.
Screening C/C(=C\C(=O)c1cccnc1)Nc1ccc(O)cc1 returned UHRF1 binding -1, MBD2 DNA inh -5, TDP2 absorb 27*, LEDGF integ inh 17*, Rin1 Abl inh -2, TDP2 inh conf -4, IN multimer up 2, TR-FRET interf -8 and LEDGF integ conf -2.
COC(=O)C1C(O)=C(C=Nc2ccc(N)cc2)C(=O)CC1(C)C (configuration not stated) was read as UHRF1 binding 4, MBD2 DNA inh -4, TDP2 absorb 54*, LEDGF integ inh 40*, Rin1 Abl inh -3, TDP2 inh conf -4, IN multimer up 2, TR-FRET interf -12 and LEDGF integ conf -6.
For Cc1ccc(C(=O)NC(=S)Nc2ccc(N3CCOCC3)cc2)cc1C the results were UHRF1 binding 2, MBD2 DNA inh 0, TDP2 absorb -17, LEDGF integ inh 1 and Rin1 Abl inh 1.
For Cc1nc(Cl)c(C(=O)NCc2ccccc2)c(C)c1[N+](=O)[O-] the results were UHRF1 binding -1, MBD2 DNA inh 1, TDP2 absorb -12, LEDGF integ inh 20*, Rin1 Abl inh 4, IN multimer up 0, TR-FRET interf 1 and LEDGF integ conf 0.
Screening CCOC(=O)C1(C)C=C(Nc2ccc(O)cc2)C(=O)N1c1ccc(O)cc1 (configuration not stated) returned UHRF1 binding 5, MBD2 DNA inh -6, TDP2 absorb 28*, LEDGF integ inh 14*, Rin1 Abl inh 1, TDP2 inh conf 17, IN multimer up 8, TR-FRET interf -39 and LEDGF integ conf -6.
`Cc1ccc(N(CC(=O)NC2CCCCC2)S(=O)(=O)c2c(C)noc2C)cc1` gave UHRF1 binding 4, MBD2 DNA inh 2, TDP2 absorb 29*, LEDGF integ inh 21*, Rin1 Abl inh 2, TDP2 inh conf -3, IN multimer up 1, TR-FRET interf -5 and LEDGF integ conf -5.
For CCC(CO)Oc1cc(NC(=O)c2ccc(N)cc2)c2ncn(C(C)C)c2c1 (configuration not stated) the results were UHRF1 binding 18, MBD2 DNA inh 6, TDP2 absorb 37*, LEDGF integ inh 14*, Rin1 Abl inh 3, TDP2 inh conf 34*, IN multimer up 1, TR-FRET interf -3 and LEDGF integ conf 25*.
c1csc(-c2nnc(SCc3cccc4ccccc34)o2)c1 was read as UHRF1 binding 3, MBD2 DNA inh -3, TDP2 absorb 0 and LEDGF integ inh 5.
Cc1nnc(N/N=C\c2ccc(-c3ccccc3[N+](=O)[O-])o2)n1N was read as UHRF1 binding 4, MBD2 DNA inh -2, TDP2 absorb 78*, LEDGF integ inh 43*, Rin1 Abl inh 1, TDP2 inh conf 20, IN multimer up 4, TR-FRET interf -14 and LEDGF integ conf -5.
`N=C1S/C(=C\c2cccc3ccccc23)C(=O)N1c1ccc(F)cc1` gave UHRF1 binding 3, MBD2 DNA inh 1, TDP2 absorb 4, LEDGF integ inh 0 and Rin1 Abl inh -1.
`COc1ccc(OC)c(S(=O)(=O)N(C)CC(=O)Nc2ccccc2OC)c1` gave UHRF1 binding 1, MBD2 DNA inh 2, TDP2 absorb 1, LEDGF integ inh 2 and Rin1 Abl inh 1.
Cn1cccc1C(=O)N1CCN(S(=O)(=O)c2ccc(Br)s2)CC1 was read as UHRF1 binding -1, MBD2 DNA inh -1, TDP2 absorb 10 and LEDGF integ inh 2.
For C/C(=N\NC(=O)Cc1cccs1)c1ccco1 the results were UHRF1 binding -1, MBD2 DNA inh -7, TDP2 absorb 3 and LEDGF integ inh 1.
